From ChEMBL document CHEMBL4699460, “Integrating DNA-encoded chemical libraries with virtual combinatorial library screening: Optimizing a PARP10 inhibitor” (Bioorg Med Chem Lett, 2020) come the findings set out here.

By IC50 is commonly meant the concentration at which inhibition is half-maximal. For orientation: inhibition means the share of the control response that was lost under treatment.

For assay [1], the target named is T1, Protein mono-ADP-ribosyltransferase PARP10 (Homo sapiens, UniProt Q53GL7).
T1 sequence (Q53GL7 whole entry): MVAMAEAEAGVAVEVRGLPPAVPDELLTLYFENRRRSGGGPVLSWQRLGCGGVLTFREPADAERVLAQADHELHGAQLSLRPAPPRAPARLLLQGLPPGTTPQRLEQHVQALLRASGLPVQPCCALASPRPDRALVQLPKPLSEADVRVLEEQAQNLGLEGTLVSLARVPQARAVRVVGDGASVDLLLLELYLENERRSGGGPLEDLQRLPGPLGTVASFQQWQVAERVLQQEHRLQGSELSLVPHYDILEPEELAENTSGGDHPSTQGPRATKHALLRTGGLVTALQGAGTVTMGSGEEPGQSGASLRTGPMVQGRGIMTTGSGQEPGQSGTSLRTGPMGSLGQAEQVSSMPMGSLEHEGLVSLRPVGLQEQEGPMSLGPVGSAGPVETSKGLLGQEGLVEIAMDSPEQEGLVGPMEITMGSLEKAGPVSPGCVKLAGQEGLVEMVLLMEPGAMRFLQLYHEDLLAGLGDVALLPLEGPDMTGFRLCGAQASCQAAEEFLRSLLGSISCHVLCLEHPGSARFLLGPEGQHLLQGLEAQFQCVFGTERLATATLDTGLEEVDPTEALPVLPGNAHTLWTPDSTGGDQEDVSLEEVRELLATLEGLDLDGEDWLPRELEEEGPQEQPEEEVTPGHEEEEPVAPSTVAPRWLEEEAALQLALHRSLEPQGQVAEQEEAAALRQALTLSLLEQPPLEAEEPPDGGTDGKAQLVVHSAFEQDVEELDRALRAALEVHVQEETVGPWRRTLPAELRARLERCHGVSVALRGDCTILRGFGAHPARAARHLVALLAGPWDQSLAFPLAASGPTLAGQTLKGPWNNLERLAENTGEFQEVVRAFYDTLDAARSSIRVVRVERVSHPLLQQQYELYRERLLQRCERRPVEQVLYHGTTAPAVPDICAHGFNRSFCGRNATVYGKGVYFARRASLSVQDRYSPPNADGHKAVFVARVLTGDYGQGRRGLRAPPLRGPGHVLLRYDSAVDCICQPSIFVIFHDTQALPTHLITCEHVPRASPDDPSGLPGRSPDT
In words: Inhibition of N-terminal FLAG-tagged and C-terminal strep-tagged human PARP10 (805 to 1025 residues) expressed in baculovirus infected Sf9 cells assessed as reduction in NAD+-dependent ADP ribosylation using histone as substrate incubated for 1 hr in presence of biotinylated NAD+ and activated DNA by chemiluminescence based microplate reader assay. A digest of the protocol: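 The IC50 was derived from a concentration-dependent inhibition curve for PARP10 in the histone ADP-ribosylation assay.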

The target in assay [2] is Protein mono-ADP-ribosyltransferase PARP6 (Homo sapiens) (UniProt Q2NL67). In words: Inhibition of N-terminal GST tagged full length human PARP6 expressed in baculovirus infected Sf9 cells assessed as reduction in NAD+-dependent ADP ribosylation using histone as substrate at 10 uM incubated for 1 hr in presence of biotinylated NAD+ and activated DNA by chemiluminescence based microplate reader assay relative to control.
Protein mono-ADP-ribosyltransferase PARP6 (Homo sapiens), sequence (Q2NL67 whole entry): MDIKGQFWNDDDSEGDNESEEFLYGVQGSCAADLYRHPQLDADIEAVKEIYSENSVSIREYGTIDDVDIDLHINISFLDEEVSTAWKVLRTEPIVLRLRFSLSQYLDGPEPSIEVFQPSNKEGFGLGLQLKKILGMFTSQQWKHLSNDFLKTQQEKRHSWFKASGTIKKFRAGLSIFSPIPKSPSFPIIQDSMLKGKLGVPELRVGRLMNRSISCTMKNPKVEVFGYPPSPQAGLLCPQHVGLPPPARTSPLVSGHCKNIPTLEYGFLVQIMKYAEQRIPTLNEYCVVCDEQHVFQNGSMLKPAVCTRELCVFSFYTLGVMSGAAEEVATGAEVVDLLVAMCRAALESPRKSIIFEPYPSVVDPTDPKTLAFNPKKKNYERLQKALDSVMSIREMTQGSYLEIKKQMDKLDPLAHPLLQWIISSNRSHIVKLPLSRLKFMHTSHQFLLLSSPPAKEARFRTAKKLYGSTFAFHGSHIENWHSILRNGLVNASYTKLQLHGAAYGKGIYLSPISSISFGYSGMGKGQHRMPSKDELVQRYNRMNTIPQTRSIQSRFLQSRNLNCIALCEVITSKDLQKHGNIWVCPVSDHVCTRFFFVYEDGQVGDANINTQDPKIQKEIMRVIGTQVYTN

In assay [3] the target is T2, Protein mono-ADP-ribosyltransferase PARP11 (Homo sapiens) (UniProt Q9NR21).
T2 sequence (whole entry): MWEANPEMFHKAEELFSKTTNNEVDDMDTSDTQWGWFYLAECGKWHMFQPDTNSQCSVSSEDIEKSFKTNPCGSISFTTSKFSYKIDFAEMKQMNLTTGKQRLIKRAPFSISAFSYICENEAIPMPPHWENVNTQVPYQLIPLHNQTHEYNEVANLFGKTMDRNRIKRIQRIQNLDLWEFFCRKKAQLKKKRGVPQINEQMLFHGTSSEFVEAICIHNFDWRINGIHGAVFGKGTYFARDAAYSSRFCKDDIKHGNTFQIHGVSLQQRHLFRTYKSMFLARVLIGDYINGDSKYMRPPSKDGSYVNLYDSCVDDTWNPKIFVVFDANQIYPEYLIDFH
In words: Inhibition of N-terminal GST tagged human PARP11 (8 to 338 residues) expressed in baculovirus infected Sf9 cells assessed as reduction in NAD+-dependent ADP ribosylation using histone as substrate at 10 uM incubated for 1 hr in presence of biotinylated NAD+ and activated DNA by chemiluminescence based microplate reader assay relative to control.

The target of assay [4] is T3, Protein mono-ADP-ribosyltransferase PARP12 (Homo sapiens) (UniProt Q9H0J9).
T3 sequence (whole entry): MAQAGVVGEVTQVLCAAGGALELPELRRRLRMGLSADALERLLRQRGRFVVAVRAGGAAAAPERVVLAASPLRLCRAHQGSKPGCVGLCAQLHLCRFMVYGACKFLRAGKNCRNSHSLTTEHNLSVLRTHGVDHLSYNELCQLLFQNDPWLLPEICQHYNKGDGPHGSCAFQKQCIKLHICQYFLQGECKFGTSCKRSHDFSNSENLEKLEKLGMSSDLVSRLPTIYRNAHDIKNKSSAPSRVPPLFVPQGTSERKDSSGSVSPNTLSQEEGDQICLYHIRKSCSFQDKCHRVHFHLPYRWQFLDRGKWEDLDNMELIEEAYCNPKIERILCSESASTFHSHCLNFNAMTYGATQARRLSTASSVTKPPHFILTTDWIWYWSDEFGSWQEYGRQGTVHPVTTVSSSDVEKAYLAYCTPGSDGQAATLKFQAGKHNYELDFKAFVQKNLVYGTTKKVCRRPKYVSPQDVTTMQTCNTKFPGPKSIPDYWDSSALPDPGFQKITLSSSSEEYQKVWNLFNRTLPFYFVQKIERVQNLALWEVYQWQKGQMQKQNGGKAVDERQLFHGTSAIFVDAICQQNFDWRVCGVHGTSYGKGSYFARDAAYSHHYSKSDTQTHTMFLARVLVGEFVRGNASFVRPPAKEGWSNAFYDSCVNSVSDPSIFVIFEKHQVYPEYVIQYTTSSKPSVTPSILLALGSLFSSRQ
Nature of the assay: Inhibition of N-terminal His-GST tagged human PARP12 (500 to 701 residues) expressed in baculovirus infected Sf9 cells assessed as reduction in NAD+-dependent ADP ribosylation using histone as substrate at 10 uM incubated for 1 hr in presence of biotinylated NAD+ and activated DNA by chemiluminescence based microplate reader assay relative to control.

Structures are written as SMILES. Some results are limits rather than exact numbers.

Regarding `CC1(CNC(=O)COc2cccc3c2CCCC3=O)CCN(C(=O)CCc2nc3ccccc3[nH]c2=O)CC1`, the IC50 in assay [1] is 3.9 µM. Also, the inhibition in assay [2] was 0%; in assay [3] it was > 50%; in assay [4], 16%.

On to `CNC(=O)[C@H](CNC(=O)CCc1nc2ccccc2[nH]c1=O)NC(=O)c1ccc2c(c1)CCCC2=O`, for which, in assay [1], the IC50 amounted to 6 µM. The inhibition in assay [2], in assay [3] and in assay [4] was < 25% throughout.
